ChEMBL document CHEMBL4219118, “Cathepsin B inhibitors: Further exploration of the nitroxoline core” (Bioorg Med Chem Lett, 2018)

Experiments:
Cathepsin B [1] = molecular target: T1, Cathepsin B (Homo sapiens, UniProt P07858); assay: Non-competitive inhibition of recombinant human cathepsin B exopeptidase activity assessed as inhibitory constant for enzyme-substrate-inhibitor complex using Abz-Gly-Ile-Val-Arg-Ala-Lys(Dnp)-OH as substrate in presence of pH 5 acetate buffer by fluorescence assay
Cathepsin B [2] = molecular target: T1, Cathepsin B; assay: Non-competitive inhibition of recombinant human cathepsin B endopeptidase activity assessed as inhibitory constant for enzyme-substrate-inhibitor complex using Z-Arg-Arg-AMC as substrate in presence of pH 6 phosphate buffer by fluorescence assay
Cathepsin B [3] = molecular target: T1, Cathepsin B; assay: Non-competitive inhibition of recombinant human cathepsin B exopeptidase activity assessed as inhibitory constant for enzyme-inhibitor complex using Abz-Gly-Ile-Val-Arg-Ala-Lys(Dnp)-OH as substrate in presence of pH 5 acetate buffer by fluorescence assay
Cathepsin B [4] = molecular target: T1, Cathepsin B; assay: Non-competitive inhibition of recombinant human cathepsin B endopeptidase activity assessed as inhibitory constant for enzyme-inhibitor complex using Z-Arg-Arg-AMC as substrate in presence of pH 6 phosphate buffer by fluorescence assay
Cathepsin B [5] = molecular target: T1, Cathepsin B; assay: Inhibition of recombinant human cathepsin B exopeptidase activity assessed as inhibitory constant for enzyme-substrate-inhibitor complex using Abz-Gly-Ile-Val-Arg-Ala-Lys(Dnp)-OH as substrate in presence of pH 5 acetate buffer by fluorescence assay
Cathepsin B [6] = molecular target: T1, Cathepsin B; assay: Inhibition of recombinant human cathepsin B endopeptidase activity assessed as inhibitory constant for enzyme-inhibitor complex using Z-Arg-Arg-AMC as substrate in presence of pH 4.5 acetate buffer by fluorescence assay
In short: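 Recombinant cathepsin B endopeptidase activity assayed with the small substrate Z-Arg-Arg-AMC at pH 4.5. Acidic conditions chosen to shift the enzyme toward the closed (exopeptidase) conformation. Ki reported.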

Cathepsin B [7] = molecular target: T1, Cathepsin B; assay: Inhibition of recombinant human cathepsin B endopeptidase activity assessed as inhibitory constant for enzyme-substrate-inhibitor complex using Z-Arg-Arg-AMC as substrate in presence of pH 6 phosphate buffer by fluorescence assay
Cathepsin B [8] = molecular target: T1, Cathepsin B; assay: Inhibition of recombinant human cathepsin B exopeptidase activity assessed as inhibitory constant for enzyme-inhibitor complex using Abz-Gly-Ile-Val-Arg-Ala-Lys(Dnp)-OH as substrate in presence of pH 5 acetate buffer by fluorescence assay

SMILES | Ki (Cathepsin B [1]) [µM] | Ki (Cathepsin B [2]) [µM] | Ki (Cathepsin B [3]) [µM] | Ki (Cathepsin B [4]) [µM] | Ki (Cathepsin B [5]) | Ki (Cathepsin B [6]) | Ki (Cathepsin B [7]) | Ki (Cathepsin B [8])
O=[N+]([O-])c1ccc(O)c(CN2CCOCC2)c1 | 97 | 212 | 97 | 212 |  |  |  | 
O=[N+]([O-])c1ccc(-c2cc3ccccc3s2)c2ncccc12 |  |  |  |  | Not Active | Not Active | Not Active | Not Active
CC(=O)c1ccc(-c2c(-c3ccc([N+](=O)[O-])c4cccnc34)oc3ccccc23)cc1 |  |  |  |  | Not Active | Not Active | Not Active | Not Active
N#Cc1ccc(-c2ccc([N+](=O)[O-])c3cccnc23)cc1 |  |  |  |  | Not Active | Not Active | Not Active | Not Active
O=[N+]([O-])c1ccc(-c2ccccc2)c2ncccc12 |  |  |  |  | Not Active | Not Active | Not Active | Not Active
Cc1cccc(-c2ccc([N+](=O)[O-])c3cccnc23)c1 |  |  |  |  | Not Active | Not Active | Not Active | Not Active
Cc1ccc([N+](=O)[O-])c2cccnc12 |  |  |  |  | Not Active | Not Active | Not Active | Not Active
N#CCN(Cc1ccccc1)C(=O)c1cc([N+](=O)[O-])ccc1O | 96 | 342 | 96 | 342 |  |  |  | 
O=[N+]([O-])c1ccc(-c2c(-c3ccc([N+](=O)[O-])c4cccnc34)oc3ccccc23)cc1 |  |  |  |  | Not Active | Not Active | Not Active | Not Active
O=C(NCC1CCN(C2Cc3ccccc3C2)CC1)c1cc([N+](=O)[O-])c2cccnc2c1O |  |  |  |  | Not Active | Not Active | Not Active | Not Active
O=C(O)c1ccc2c([N+](=O)[O-])ccc(O)c2n1 | 240 | 139 | 240 | 139 |  |  |  | 
N#CCN(Cc1ccccc1)Cc1cc([N+](=O)[O-])ccc1O |  |  |  |  | Not Active | Not Active | Not Active | Not Active
O=[N+]([O-])c1ccc(-c2ccsc2)c2ncccc12 |  |  |  |  | Not Active | Not Active | Not Active | Not Active
Cc1ccc(-c2ccc([N+](=O)[O-])c3cccnc23)cc1 |  |  |  |  | Not Active | Not Active | Not Active | Not Active
O=C(c1cc([N+](=O)[O-])ccc1O)N1CCOCC1 | 176 | 237 | 176 | 237 |  |  |  | 
COCCN(CC1CCN(Cc2nc3ccccc3o2)CC1)C(=O)c1cc([N+](=O)[O-])c2cccnc2c1O |  |  |  |  | Not Active | Not Active | Not Active | Not Active
CC1CCN(C(=O)c2cc([N+](=O)[O-])ccc2O)CC1 |  |  |  |  | Not Active | Not Active | Not Active | Not Active
O=[N+]([O-])c1ccc(O)c(CN2CCCCC2)c1 |  |  |  |  | Not Active | Not Active | Not Active | Not Active
O=[N+]([O-])c1cccc(-c2ccc([N+](=O)[O-])c3cccnc23)c1 |  |  |  |  | Not Active | Not Active | Not Active | Not Active
CN(CC#N)C(=O)c1cc([N+](=O)[O-])ccc1O |  |  |  |  | Not Active | Not Active | Not Active | Not Active
CC(=O)c1ccc(-c2ccc(-c3ccc([N+](=O)[O-])c4cccnc34)n2C)cc1 |  |  |  |  | Not Active | Not Active | Not Active | Not Active
O=[N+]([O-])c1ccc(-c2ccc[nH]2)c2ncccc12 |  |  |  |  | Not Active | Not Active | Not Active | Not Active
N#CCNCc1cc([N+](=O)[O-])ccc1O |  |  |  |  | Not Active | Not Active | Not Active | Not Active
CN(CC#N)Cc1ccc2c([N+](=O)[O-])ccc(O)c2n1 |  |  |  |  | Not Active | Not Active | Not Active | Not Active

SMILES | Ki (Cathepsin B [1]) [µM] | Ki (Cathepsin B [2]) [µM] | Ki (Cathepsin B [3]) [µM] | Ki (Cathepsin B [4]) [µM] | Ki (Cathepsin B [5]) | Ki (Cathepsin B [6]) | Ki (Cathepsin B [7]) | Ki (Cathepsin B [8])
Cc1ccc(-c2ccc([N+](=O)[O-])c3cccnc23)s1 |  |  |  |  | Not Active | Not Active | Not Active | Not Active
CN(CC#N)Cc1cc([N+](=O)[O-])ccc1O |  |  |  |  | Not Active | Not Active | Not Active | Not Active
O=C(c1cc([N+](=O)[O-])ccc1O)N1CCCCC1 |  |  |  |  | Not Active | Not Active | Not Active | Not Active
N#CCNC(=O)c1cc([N+](=O)[O-])ccc1O | 168 | 271 | 168 | 271 |  |  |  | 
N#Cc1ccc([N+](=O)[O-])c2cccnc12 |  |  |  |  | Not Active | Not Active | Not Active | Not Active
CC(=O)c1ccc(-c2ccc(-c3ccc([N+](=O)[O-])c4cccnc34)s2)cc1 |  |  |  |  | Not Active | Not Active | Not Active | Not Active
NC(=O)c1ccc([N+](=O)[O-])c2cccnc12 |  |  |  |  | Not Active | Not Active | Not Active | Not Active
CN(CC#N)C(=O)c1cc([N+](=O)[O-])c2cccnc2c1O | 121 | 185 | 121 | 185 |  |  |  | 
Cc1ccc2c([N+](=O)[O-])cc([N+](=O)[O-])c(O)c2n1 |  |  |  |  | Not Active | Not Active | Not Active | Not Active
O=C(NCC1CCN(Cc2nc3ccccc3s2)CC1)c1cc([N+](=O)[O-])c2cccnc2c1O |  |  |  |  | Not Active | Not Active | Not Active | Not Active
N#Cc1ccc(-c2ccc(-c3ccc([N+](=O)[O-])c4cccnc34)o2)cc1 |  |  |  |  | Not Active | Not Active | Not Active | Not Active
O=C(O)c1ccc([N+](=O)[O-])c2cccnc12 |  |  |  |  | Not Active | Not Active | Not Active | Not Active
O=[N+]([O-])c1ccc(-c2ccoc2)c2ncccc12 |  |  |  |  | Not Active | Not Active | Not Active | Not Active
Cn1cccc1-c1ccc([N+](=O)[O-])c2cccnc12 | 224 | 333 | 224 | 333 |  |  |  | 
O=[N+]([O-])c1ccc(-c2ccco2)c2ncccc12 |  |  |  |  | Not Active | Not Active | Not Active | Not Active
O=[N+]([O-])c1ccc(-c2cc3ccccc3o2)c2ncccc12 |  |  |  |  | Not Active | Not Active | Not Active | Not Active
Nc1ccc2c([N+](=O)[O-])ccc(O)c2n1 | 329 | 202 | 329 | 202 |  |  |  | 
CC1CCN(Cc2cc([N+](=O)[O-])ccc2O)CC1 |  |  |  |  | Not Active | Not Active | Not Active | Not Active
O=[N+]([O-])c1ccc(-c2occc2-c2ccc([N+](=O)[O-])c3cccnc23)cc1 |  |  |  |  | Not Active | Not Active | Not Active | Not Active
O=C(O)c1ccc2c([N+](=O)[O-])cc([N+](=O)[O-])c(O)c2n1 |  |  |  |  | Not Active | Not Active | Not Active | Not Active
O=C(c1cc([N+](=O)[O-])c2cccnc2c1O)N1CCOCC1 | 122 | 136 | 122 | 136 |  |  |  | 
O=[N+]([O-])c1ccc(Br)c2ncccc12 |  |  |  |  | Not Active | Not Active | Not Active | Not Active
N#CC1(NCc2cc([N+](=O)[O-])ccc2O)CC1 |  |  |  |  | Not Active | Not Active | Not Active | Not Active
